The term IC50 denotes the point on the concentration scale where inhibition reaches its midpoint. As usually defined, the inhibition is the relative decrease from the control value, in per cent.

The source made the active and inactive calls. No cut-off for these calls is given here.

This is an account of results in ChEMBL document CHEMBL2216753, “Novel 1,4-benzoxazine and 1,4-benzodioxine inhibitors of angiogenesis” (Eur J Med Chem, 2012).

Data set [1] can be described thus: Antiproliferative activity against human HMEC1 cells after 7 days by coulter counter method. In kind it is functional, cell-based. As to conditions: HMEC-1, 168 h.
For data set [2], the system named is MCF7. Kind of data set: Cytotoxicity against human MCF7 cells at 30 uM after 3 days by coulter counter method. In kind it is cell-based. As to conditions: mcf7, 72 h. The essentials: (§1)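 Cells seeded at 10,000 cells per cm2; after 16 h, fresh medium with test compound added. Cells trypsinized and counted with a Coulter counter on day 4 (BAEC, HeLa, MCF-7) or day 7 (HMEC-1). Cytotoxicity (cell death) was judged after 3 days in culture. HMEC-1 grown in EGM-2 with supplements and growth factors.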

Data set [3] has as its system MCF7. In words: Cytotoxicity against human MCF7 cells at 100 uM after 3 days by coulter counter method. In kind it is cell-based. As to conditions: mcf7, 72 h. The essentials:
as §1

A short description of data set [4]: Cytotoxicity against bovine BAEC cells at 30 uM after 3 days by coulter counter method. Type of data set: cell-based, Bos taurus. As to conditions: cattle, 72 h. The essentials:
as §1

Data set [5] is filed under the species Gallus gallus. In words: Antiangiogenic activity in chicken embryo chorioallantoic membrane model assessed as destruction of vessels with bleeding at 20 nmol/disc after 3 days. In kind it is functional, tissue-based.
Data set [6] is described as follows: Antimigratory activity against mouse MAEC cell migration at 3 uM after 5 hrs by wound closure assay. In kind it is functional. The essentials:
(§2)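 Confluent MAEC monolayers wounded with a 1.0-mm wide micropipette tip, then incubated in fresh medium with test compound. Wounds photographed after 5 h and width calculated from digital images. Mean ± SD of 2–4 independent experiments; Student t test, p < 0.05 significant.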

Data set [7] deals with HeLa. In words: Cytotoxicity against human HeLa cells at 30 uM after 3 days by coulter counter method. Type of data set: cell-based. As to conditions: 72 h. The essentials:
as §1

For data set [8], the species on record is Gallus gallus. Kind of data set: Antiangiogenic activity in chicken embryo chorioallantoic membrane model assessed as degradation of immature existing blood vessels at 40 to 250 nmol/disc after 3 days. Type of data set: functional, tissue-based.
Data set [9] is described as follows: Cytotoxicity against bovine BAEC cells at 100 uM after 3 days by coulter counter method. Type of data set: cell-based, Bos taurus. As to conditions: cattle, 72 h. The essentials: as §1
For data set [10], the system named is MAEC. In words: Antimigratory activity against mouse MAEC cell migration after 5 hrs by wound closure assay. In kind it is functional, cell-based. The essentials: as §2
Data set [11] is described as follows: Antiproliferative activity against bovine BAEC cells after 4 days by coulter counter method. Type of data set: functional, cell-based. As to conditions: Bos taurus, 96 h.
In data set [12] the test system is HeLa. In words: Antiproliferative activity against human HeLa cells after 4 days by coulter counter method. In kind it is functional, cell-based. The following applies: 96 h.
For data set [13], the system named is HMEC-1. In words: Antiangiogenic activity in human HMEC1 cells assessed as inhibition of tube formation at 30 uM after 4 to 6 hrs by matrigel assay. In kind it is functional, cell-based. The essentials:
(§3)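 HMEC-1 (60,000 cells) seeded on matrigel (10 mg/mL) after 30 min gelling at 37 °C, in DMEM containing test compound; after 4–6 h cells photographed and tubes scored 0 (none) to 3 (maximal, like untreated control). Mean ± SD of 2–4 independent experiments; Student t test, p < 0.05 significant.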

Data set [14] can be described thus: Antimigratory activity against mouse MAEC cell migration at 10 uM after 5 hrs by wound closure assay. Type of data set: functional. The essentials:
as §2

Data set [15] concerns HMEC-1. In words: Antiangiogenic activity in human HMEC1 cells assessed as inhibition of tube formation at 10 uM after 4 to 6 hrs by matrigel assay. Type of data set: functional, cell-based. The essentials:
as §3

Data set [16] can be described thus: Cytotoxicity against human HMEC1 cells at 100 uM after 3 days by coulter counter method. Type of data set: cell-based. As to conditions: hmec-1, 72 h. The essentials:
as §1

The species named for data set [17] is Gallus gallus. Kind of data set: Antiangiogenic activity in chicken embryo chorioallantoic membrane model at 250 nmol/disc after 3 days. Type of data set: functional, tissue-based.
In data set [18] the test system is HeLa. Kind of data set: Cytotoxicity against human HeLa cells at 100 uM after 3 days by coulter counter method. As to conditions: 72 h. In kind it is cell-based. The gist of the method: as §1
In data set [19] the test system is MCF7. In words: Antiproliferative activity against human MCF7 cells after 4 days by coulter counter method. In kind it is functional, cell-based. The following applies: MCF7, 96 h.
For data set [20], the system named is MAEC. Kind of data set: Antimigratory activity against mouse MAEC cell migration at 30 uM after 5 hrs by wound closure assay. Type of data set: functional. The gist of the method: as §2
Data set [21] in a line: Cytotoxicity against human HMEC1 cells at 30 uM after 3 days by coulter counter method. In kind it is cell-based. As to conditions: hmec-1, 72 h. The gist of the method: as §1

In the case of `CCOC(=O)CN(Cc1cc(F)cc(F)c1)c1ccc2c(c1)N(C)CC(C)(COc1ccc(C(=N)N)cc1)O2` (stereo unspecified), the IC50 stood at 6.7 µM in data set [1], 4 µM in [11], 4.5 µM in data set [12] and 4.5 µM in data set [19]. The Activity entry in data set [2], in data set [3], in [4], in data set [7], in data set [9] and in [16] was “Toxic” each time. Besides, the Activity entry in data set [18] and in data set [21] was “Toxic” throughout. Further, the outcome in data set [5] and in [8] was Active. The inhibition at 3 µM in data set [6] is > 40%. In addition, in data set [10], the inhibition entry is “Dose-dependent effect”. The inhibition entry in data set [13], in data set [17] and in data set [20] was “Active” throughout. In data set [14], the inhibition at 10 µM came to 50%. For the same compound, in data set [15], the inhibition entry is “inactive”.
